Measured values as given in ChEMBL document CHEMBL4706641, “Novel Carboline Fungal Histone Deacetylase (HDAC) Inhibitors for Combinational Treatment of Azole-Resistant Candidiasis” (J Med Chem, 2021).
Active and inactive are the calls of the source. The calls are words filed in the database; no cut-off is given here.

Legend:
[1] = system: Candida albicans; assay: Antifungal activity against Candida albicans 0304103 incubated for 48 hrs by microdilution assay; type: functional; settings: Candida albicans, 0304103, read-out: MIC80
Summary of the method: (§1)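 Checkerboard broth microdilution per CLSI M27-A3 (modified), clinical Candida isolates. Exponential cells in RPMI 1640 (MOPS-buffered) at 10³ cells/mL; fluconazole 0.25–64 μg/mL crossed with test compound 2–64 μg/mL (final). 48 h at 35 °C; OD630 read with background subtracted. MIC80 = 80% growth inhibition; FICI ≤0.5 synergy, >4 antagonism.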

[2] = system: Candida albicans; assay: Synergistic antifungal activity against Candida albicans 0304103 incubated for 48 hrs in presence of fluconazole by microdilution assay; type: functional; summary of the method: as §1
[3] = system: Candida albicans; assay: Synergistic antifungal activity against azole-resistant Candida albicans assessed as potentiation of VRC antifungal activity by measuring VRC incubated for 48 hrs in presence of fluconazole by checkerboard microdilution assay; type: functional
[4] = system: [Candida] auris; assay: Synergistic antifungal activity against Candida auris assessed as potentiation of ITC antifungal activity by measuring ITC incubated for 48 hrs in presence of fluconazole by checkerboard microdilution assay; type: functional, organism-based; settings: Candidozyma auris
[5] = system: Nakaseomyces glabratus; assay: Synergistic antifungal activity against Candida glabrata assessed as potentiation of ITC antifungal activity by measuring ITC incubated for 48 hrs in presence of fluconazole by checkerboard microdilution assay; type: functional, organism-based
[6] = system: Candida tropicalis; assay: Synergistic antifungal activity against Candida tropicalis assessed as potentiation of ITC antifungal activity by measuring ITC incubated for 48 hrs in presence of fluconazole by checkerboard microdilution assay; type: functional, organism-based
[7] = system: Candida albicans; assay: Synergistic fungicidal activity against Candida albicans 0304103 assessed as potentiation of fluconazole antifungal activity at 32 ug/ml incubated for 48 hrs in presence of 64 ug/ml fluconazole by checkerboard microdilution assay; type: functional, organism-based; settings: dose 32.0 µg/ml
[8] = system: Candida albicans; assay: Antifungal activity against Candida albicans 9172 incubated for 48 hrs by microdilution assay; type: functional; summary of the method: as §1
[9] = system: Candida albicans; assay: Synergistic antifungal activity against Candida albicans 4108 incubated for 48 hrs in presence of fluconazole by microdilution assay; type: functional; summary of the method: as §1
[10] = system: Candida albicans; assay: Synergistic antifungal activity against Candida albicans 9884 assessed as fluconazole MIC incubated for 48 hrs in presence of fluconazole by microdilution assay (reference value: fluconazole alone MIC = >[…] ug/ml); type: functional
[11] = system: Candida albicans; assay: Synergistic antifungal activity against Candida albicans 10061 assessed as fluconazole MIC incubated for 48 hrs in presence of fluconazole by microdilution assay (reference value: fluconazole alone MIC = >[…] ug/ml); type: functional
[12] = system: Pichia kudriavzevii; assay: Synergistic antifungal activity against Candida krusei 10153 assessed as fluconazole MIC incubated for 48 hrs in presence of fluconazole by microdilution assay (reference value: fluconazole alone MIC = […] ug/ml); type: functional
[13] = system: Pichia kudriavzevii; assay: Synergistic antifungal activity against Candida krusei 10153 assessed as potentiation of fluconazole antifungal activity by measuring FICI incubated for 48 hrs in presence of fluconazole by checkerboard microdilution assay; type: functional
Summary of the method: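 Checkerboard broth microdilution per CLSI M27-A3 (modified), clinical Candida isolates. 48 h at 35 °C; OD630 read with background subtracted. MIC80 = 80% growth inhibition; FICI ≤0.5 synergy, >4 antagonism.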

[14] = system: Candida albicans; assay: Antifungal activity against Candida albicans 0304103 infected in ICR mouse model of candidiasis assessed as reduction in kidney fungal burden at 10 mg/kg, ip dosed 24 hrs post infection and co-treated with 1 mg/kg, ip fluconazole and measured after 5 days; type: functional, organism-based; settings: time 5.0 day
[15] = system: Candida albicans; assay: Inhibition of HDAC in Candida albicans supernatants using Boc-Lys(Ac)-AMC substrate incubated for 18 hrs by fluorescence based assay
Summary of the method: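 Fungal whole-cell HDAC assay: C. albicans converted to protoplasts by snailase/mercaptoethanol (37 °C, 3 h), resuspended in PBS; compound 1–100 μM final, 35 °C 12 h, then Boc-Lys(Ac)-AMC 33 μM, 37 °C 6 h. Stopped with trypsin/Nonidet P-40 buffer, 37 °C 2 h; fluorescence Ex 360/Em 460 nm. Inhibition vs control after blank subtraction; three independent experiments.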

[16] = Toxicity in HUVEC; type: cell-based; settings: human, HUVEC cells
[17] = system: Candida albicans; assay: Down regulation of ERG11 mRNA expression in Candida albicans 0304103 at 32 ug/ml incubated for 24 hrs in presence of 32 ug/ml fluconazole by RT-PCR analysis; type: functional; settings: dose 32.0 µg/ml
Summary of the method: (§2)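 C. albicans 0304103 (initial 1 × 10⁶ cells/mL) treated with DMSO, fluconazole 32 μg/mL, compound 32 μg/mL, or both in YEPD medium, 35 °C for 24 h. Total RNA extracted, reverse transcribed, real-time PCR for 40 cycles; fold change by 2^−ΔΔCt with ACT1 as internal control.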

[18] = system: Candida albicans; assay: Down regulation of CDR1 mRNA expression in Candida albicans 0304103 at 32 ug/ml incubated for 24 hrs in presence of 32 ug/ml fluconazole by RT-PCR analysis; type: functional; settings: dose 32.0 µg/ml; summary of the method: as §2
[19] = system: Candida albicans; assay: Inhibition of pre-formed biofilms in Candida albicans 0304103 at 64 ug/ml incubated for 24 hrs in presence of fluconazole by XTT reduction assay; type: functional; settings: dose 64.0 µg/ml
Summary of the method: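 Mature biofilms grown 24 h at 37 °C from C. albicans 0304103 (1.0 × 10⁶ CFU/mL in RPMI 1640), then treated with drugs alone or combined as in the formation assay; viability by XTT reduction at OD490. Three independent experiments; t-test versus control.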

[20] = system: Candida albicans; assay: Antifungal activity against Candida albicans 0304103 infected in ICR mouse model of candidiasis assessed as reduction in fungal invasion by measuring clusters of fungal infiltration in renal pelvis at 10 mg/kg, ip dosed 24 hrs post infection and measured after 5 days by H and E staining based microscopical analysis; type: functional, organism-based; settings: time 5.0 day
Summary of the method: (§3)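 Two ICR mice per group, infected and treated as in the kidney burden model (IV 5 × 10⁵ C. albicans 0304103; IP compound 10 mg/kg, fluconazole 1 mg/kg, or combination, 5 days). Kidneys fixed in 4% paraformaldehyde, paraffin-embedded, 4 μm sections, H&E stained, examined at 40× and 200×.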

[21] = system: Candida albicans; assay: Antifungal activity against Candida albicans 0304103 infected in ICR mouse model of candidiasis assessed as reduction in morphological changes of budded-to-hyphal transition at 10 mg/kg, ip dosed 24 hrs post infection and measured after 5 days by H and E staining based microscopical analysis; type: functional, organism-based; settings: time 5.0 day; summary of the method: as §3

SMILES: O=C(Cc1ccc(OCCCn2c3c(c4cccc(Cl)c42)CCNC3)cc1)NO
- MIC80 [1]: > 64 µg/mL
- MIC80 [2]: 2 µg/mL
- fractional inhibitory concentration index (FICI) [3]: 0.035
- Activity [4]: Active
- Activity [5]: Active
- Activity [6]: Active
- Activity [7]: Active
- MIC80 [8]: > 64 µg/mL
- MIC80 [9]: 2 µg/mL
- MIC80 [10]: 0.5 µg/mL
- MIC80 [11]: 2 µg/mL
- MIC80 [12]: 8 µg/mL
- fractional inhibitory concentration index (FICI) [13]: 0.25
- Activity [14]: Active
- inhibition [15]: Active
- IC50 [16]: 9.64 µM
- Activity [17]: Active
- Activity [18]: Active
- inhibition [19]: Active
- Activity [20]: inactive
- Activity [21]: inactive
